Test results from PMC5790683 (Journal of Pharmaceutical Analysis, 2013).

What was measured:
[1] = Pharmacokinetic study in healthy male subjects after oral desmopressin; format: in vivo; conditions: human, plasma, 0.4 mg
Method in brief: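 Healthy male volunteers (n=6), fasted 9 h, received a single oral 0.4 mg dose (2×0.2 mg tablets). Plasma was spun at 3200 rpm for 10 min, stored at −20±5 °C, spiked with IS, extracted and quantified by positive-ESI MRM UPLC–MS/MS (HSS T3 column, 40 °C; LLOQ 1.01 pg/mL). Non-compartmental analysis.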

[2] = Processed sample stability; format: physicochemical; conditions: 45 h at 2-8 °C, UPLC-MS/MS, mean of n=6
Method in brief: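 Processed-sample stability was tested at LQC and HQC in human plasma, six replicates per level: autosampler 48 h, wet extract 45 h, reinjection 24 h. Extracts were analysed by UPLC–MS/MS against a 9-point calibration of 1.01–200 pg/mL. Acceptance was accuracy within ±15% and precision ≤15% RSD.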

AUC(0-inf) [1]: 0.157 ± 0.051 ng·h/mL | AUC(0-t) [1]: 0.149 ± 0.046 ng·h/mL | Cmax [1]: 0.035 ± 0.0081 ng/mL | Tmax [1]: 1.4 ± 0.48 h | half-life [1]: 3.48 ± 0.5 h | level at 1.25 h [1]: 0.0361 ng/mL | Accuracy/stability (%), Process (wet extract) ([2]; spiked 3.05 pg/mL (LQC)): 94.84% | Accuracy/stability (%), Process (wet extract) ([2]; spiked 156.23 pg/mL (HQC)): 99.20%
SMILES: NC(=O)CC[C@@H]1NC(=O)[C@H](Cc2ccccc2)NC(=O)[C@H](Cc2ccc(O)cc2)NC(=O)CCSSC[C@@H](C(=O)N2CCC[C@H]2C(=O)N[C@H](CCCN=C(N)N)C(=O)NCC(N)=O)NC(=O)[C@H](CC(N)=O)NC1=O [desmopressin]
